This passage reports EC50 results from ChEMBL document CHEMBL1144138, “Cytotoxic terpenoids from the Formosan soft coral Nephthea brassica” (1999).

Holding throughout (format): functional
In assay [1] the test system is A549. As to the kind of experiment: Cytotoxicity against human A549 cells after 6 days by MTT assay. The following applies: A549, 144 h, read-out: ED50 (the source's name). The method, boiled down: (§1)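 Cells were adapted to RPMI 1640 with 10% FCS and 1 mM […], then grown at 37 °C in 5% CO2. Seeding per well was 750 for A549, 750 for HT-29, 2000 for KB and 1500 for P-388. Three to eight concentrations spanning an 8- to 128-fold range were tested. After exposure, 1 mg/mL MTT was added for 4 h at 37 °C, formazan was dissolved in DMSO, and A540 was read. ED50 is the concentration giving 50% absorbance reduction versus untreated cells.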

The test system of assay [2] is HT-29. Description: Cytotoxicity against human HT-29 cells after 6 days by MTT assay. The conditions noted are these: HT-29, 144 h, read-out: ED50 (the source's name). The method, boiled down: as §1
(In general: Formazan colour is commonly taken as a measure of viable cells.)

The subject of assay [3] is KB. As to the kind of experiment: Cytotoxicity against human KB cells after 3 days by MTT assay. The conditions noted are these: 72 h, read-out: ED50 (the source's name). The method, boiled down:
as §1

Assay [4] deals with P388. As to the kind of experiment: Cytotoxicity against mouse P388 cells after 3 days by MTT assay. The following applies: P388, 72 h, read-out: ED50 (the source's name). The method, boiled down: as §1

Converted amounts (≈) assume the structure as drawn. Some results are limits rather than exact numbers.

For the molecule `C=C(C)[C@@H]1CC/C(C)=C/CC/C(C)=C/CC[C@]2(C)O[C@H]2C1` [EPOXYCEMBRENE A], the EC50 was 3.61 µg/mL (≈ 12.5 µM) in assay [1], 2.72 µg/mL (≈ 9.43 µM) in assay [2], 3.41 µg/mL (≈ 11.8 µM) in assay [3] and 0.4 µg/mL (≈ 1.39 µM) in assay [4].
For `C/C1=C\CC/C(C)=C/CC(C(C)(C)O)CC/C(C)=C/CC1` (stereo unspecified) [NEPHTHENOL], the EC50 in assay [1] came to 2.72 µg/mL (≈ 9.36 µM); in assay [2], 3.01 µg/mL (≈ 10.4 µM); in assay [3], 1.81 µg/mL (≈ 6.23 µM); in assay [4] it was 0.42 µg/mL (≈ 1.45 µM).
The like results for `C/C1=C\CCC2=C[C@H](OC2=O)C(C(C)(C)O)CC/C(C)=C/CC1` (stereo partly specified) [BRASSICOLIDE] were, in that order, over 50 µg/mL, 5.81 µg/mL (≈ 18.2 µM), 2.4 µg/mL (≈ 7.54 µM) and 2.44 µg/mL (≈ 7.66 µM).
In the same order, the values of `C=C(C)C1CC[C@@]2(C)CCC[C@@](C)(O)[C@@H]2C1` (stereo partly specified) are over 50 µg/mL, over 50 µg/mL, over 50 µg/mL and 3.86 µg/mL (≈ 17.4 µM).
As to `CC(=O)OC(C)(C)C1CC/C(C)=C/CC/C(C)=C/CCC2=C[C@@H]1OC2=O` (stereo partly specified) [BRASSICOLIDE ACETATE], the EC50 in assay [1] turned out to be 3.03 µg/mL; in assay [2] it was 0.81 µg/mL; in assay [3], 0.72 µg/mL; in assay [4], 1.2 µg/mL.
Take `C=C(C)[C@H]1C/C=C(\C)CC/C=C(\C)CC/C=C(\C)CC1` [CEMBRENE_A]: the EC50 in assay [1] was 1.11 µg/mL (≈ 4.07 µM); in assay [2], 3.42 µg/mL (≈ 12.6 µM); in assay [3] it was 3.73 µg/mL (≈ 13.7 µM); in assay [4] it was 1.1 µg/mL (≈ 4.04 µM).
In the same order, the values of `C=C[C@]1(C)CC[C@H](C(=C)C)C[C@@H]1C(=C)C` are over 50 µg/mL, over 50 µg/mL, over 50 µg/mL and 0.92 µg/mL (≈ 4.5 µM).
The like results for `C=C(C)C1CC[C@@]2(C)CCC[C@@](C)(OC(C)=O)[C@@H]2C1` (stereo partly specified) were, in that order, 0.12 µg/mL (≈ 0.454 µM), over 50 µg/mL, over 50 µg/mL and 2.44 µg/mL (≈ 9.23 µM).
The like results for `C/C1=C\CC/C(C)=C/[C@H](O)C(C(C)(C)O)CC/C(C)=C/CC1` (stereo partly specified) were, in that order, 0.71 µg/mL (≈ 2.32 µM), 1.02 µg/mL (≈ 3.33 µM), 0.23 µg/mL (≈ 0.75 µM) and 1.8 µg/mL (≈ 5.87 µM).
